Source: ChEMBL document CHEMBL4350959, “Design and Identification of a Novel, Functionally Subtype Selective GABAA Positive Allosteric Modulator (PF-06372865)” (J Med Chem, 2019)
Converted amounts (≈) assume the structure as drawn.

How the values were obtained:
[1] = Lipophilicity, log D of the compound; assay type: physicochemical; conditions: octanol/water
In short: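 LogD was either measured or calculated with an internal logD model.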

[2] = Volume of distribution at steady state in rat; assay type: ADME; conditions: in vivo, read-out: Vdss
[3] = Solubility of the compound at pH 6.5; assay type: physicochemical; conditions: buffer
[4] = Permeability in RRCK cells; assay type: ADME, cell-based, Canis lupus familiaris, MDCKII-LE; conditions: dog, MDCK; read-out: permeability
In short: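 Transcellular permeability across Ralph Russ canine kidney (RRCK) cell monolayers, reported as x10^-6 cm/sec.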

[5] = Volume of distribution at steady state in dog; assay type: ADME, Canis lupus familiaris; conditions: in vivo, read-out: Vdss
[6] = Oral bioavailability in dog; assay type: ADME, organism-based, Canis lupus familiaris; conditions: in vivo
[7] = Oral bioavailability in rat; assay type: ADME, organism-based; conditions: in vivo

| logD [1] | Compound | other results |
| --- | --- | --- |
| 2.6 | CCn1cnc2c(-c3ccc(F)c(-c4cccnc4)c3)cnnc21 | – |
| 3.1 | Cc1cc(-c2cc(-c3cnnc4c3ncn4C(C)C)ccc2F)ccn1 | – |
| 1.6 | CC(=O)N1CC(Oc2cc(-c3cnnc4c3ncn4C(C)C)ccc2F)C1 | – |
| 2.8 | CCn1cnc2c(-c3ccc(F)c(-c4cccc(C(=O)NC)c4)c3)cnnc21 | – |
| 2.3 | CCn1cnc2c(-c3ccc(F)c(Oc4cccc(S(=O)(=O)CC)c4)c3)cnnc21 | – |
| 2.5 | CCn1cnc2c(-c3ccc(F)c(OCc4ccccn4)c3)cnnc21 | – |
| 2 | CCn1cnc2c(-c3ccc(F)c(Oc4cnc(C#N)nc4)c3)cnnc21 | – |
| 2.6 | CCn1cnc2c(-c3ccc(F)c(Oc4ccnc(C)c4)c3)cnnc21 | – |
| 2.7 | CC(C)n1cnc2c(-c3ccc(F)c(Oc4ccc(C#N)cn4)c3)cnnc21 | – |
| 2.3 | CCn1cnc2c(-c3ccc(F)c(Oc4ccc(C#N)cn4)c3)cnnc21 | – |
| 2.3 | N#Cc1ccc(Oc2cc(-c3cnnc4c3ncn4C3CC3)ccc2F)nc1 | – |
| 3 | CCn1cnc2c(-c3ccc(F)c(-c4cc(C(=O)NC)ccc4F)c3)cnnc21 | – |
| 2.5 | CCn1cnc2c(-c3ccc(F)c(-c4ccc(C(=O)N(C)C)cc4)c3)cnnc21 | – |
| 2.9 | Cc1cc(-c2cc(-c3cnnc4c3ncn4C3CC3)ccc2F)ccn1 | – |

The remaining lines, values behind:

| Compound | logD [1] | other results |
| --- | --- | --- |
| CCn1cnc2c(-c3ccc(F)c(-c4ccc(S(=O)(=O)C5CC5)cc4OC)c3)cnnc21 | 2.7 | – |
| CCn1cnc2c(-c3ccc(Cl)c(-c4ccc(S(=O)(=O)CC)cc4OC)c3)cnnc21 | 3.1 | – |
| CCn1cnc2c(-c3ccc(F)c(-c4ccc(S(=O)(=O)CC)cc4)c3)cnnc21 | 2.9 | – |
| CCn1cnc2c(-c3ccc(F)c(-c4ccc(S(C)(=O)=O)cc4OC)c3)cnnc21 | 2.5 | – |
| CCn1cnc2c(-c3ccc(F)c(-c4ccc(S(=O)(=O)C(C)C)cc4OC)c3)cnnc21 | 3 | – |
| CCn1cnc2c(-c3ccc(F)c(-c4ccc(S(=O)(=O)CC)cc4F)c3)cnnc21 | 2.6 | – |
| CCn1cnc2c(-c3ccc(F)c(-c4ccc(S(=O)(=O)C5COC5)cc4OC)c3)cnnc21 | 2.2 | – |
| CCn1cnc2c(-c3ccc(F)c(-c4ccc5c(c4)C(=O)N(C)C5)c3)cnnc21 | 2.6 | – |
| CCS(=O)(=O)c1ccc(-c2cc(-c3cnnc4c(OC)cnn34)ccc2F)cc1 | 2.8 | – |
| CCn1cnc2c(-c3ccc(F)c(-c4ccc(S(=O)(=O)CC)cc4Cl)c3)cnnc21 | 3.2 | – |
| CCc1cnn2c(-c3ccc(F)c(-c4ccc(S(=O)(=O)CC)cc4)c3)cnnc12 | 3.5 | – |
| CCn1nnc2c(-c3ccc(F)c(-c4ccc(S(=O)(=O)CC)cc4)c3)cnnc21 | 3.3 | – |
| CCn1cnc2c(-c3ccc(F)c(-c4ccc5c(c4)CN(C)C5=O)c3)cnnc21 | 2.7 | – |
| CCn1cnc2c(-c3ccnc(OC)c3)cnnc21 | 1.5 | – |
| CCc1cnn2c(-c3ccc(F)c(-c4ccc(S(=O)(=O)CC)cc4)c3)ccnc12 | 3.9 | – |
| CCn1cnc2c(-c3ccc(F)c(-c4cc5c(cc4OC)C(=O)N(C)C5)c3)cnnc21 | 2.6 | Vd [2]: 0.55 L/kg; solubility [3]: 15 µM (≈ 6.26 µg/mL); Papp [4]: 21 ×10⁻⁶ cm/s; Vd [5]: 2.61 L/kg; bioavailability [6]: 43%; bioavailability [7]: 76% |
| CCn1cnc2c(-c3ccnc(Oc4cccc(S(=O)(=O)CC)c4)c3)cnnc21 | 1.6 | – |
| CCn1cnc2c(-c3ccnc(Oc4ccccc4)c3)cnnc21 | 2.6 | – |
| CCOc1cc(S(=O)(=O)CC)ccc1-c1cc(-c2cnnc3c2ncn3CC)ccc1F | 3.3 | – |
| CCn1cnc2c(-c3ccc(F)c(-c4ccc(S(=O)(=O)CC)cc4OC)c3)cnnc21 [DARIGABAT] | 2.7 | Vd [2]: 2.1 L/kg; solubility [3]: 95 µM (≈ 41.8 µg/mL); Papp [4]: 17 ×10⁻⁶ cm/s; Vd [5]: 3.4 L/kg; bioavailability [6]: 130%; bioavailability [7]: 99% |
